These results are taken from ChEMBL document CHEMBL1153398, “Synthesis, activity and molecular modeling of a new series of chromones as low molecular weight protein tyrosine phosphatase inhibitors” (Bioorg Med Chem, 2009).

pIC50, pKi: −log10 of the molar value. Active and inactive are the calls of the source. The calls are words filed in the database; no cut-off is given here.

Assay [1] has as its target T1, Tyrosine-protein phosphatase non-receptor type 1 (Homo sapiens, UniProt P18031).
T1 sequence (P18031 whole entry): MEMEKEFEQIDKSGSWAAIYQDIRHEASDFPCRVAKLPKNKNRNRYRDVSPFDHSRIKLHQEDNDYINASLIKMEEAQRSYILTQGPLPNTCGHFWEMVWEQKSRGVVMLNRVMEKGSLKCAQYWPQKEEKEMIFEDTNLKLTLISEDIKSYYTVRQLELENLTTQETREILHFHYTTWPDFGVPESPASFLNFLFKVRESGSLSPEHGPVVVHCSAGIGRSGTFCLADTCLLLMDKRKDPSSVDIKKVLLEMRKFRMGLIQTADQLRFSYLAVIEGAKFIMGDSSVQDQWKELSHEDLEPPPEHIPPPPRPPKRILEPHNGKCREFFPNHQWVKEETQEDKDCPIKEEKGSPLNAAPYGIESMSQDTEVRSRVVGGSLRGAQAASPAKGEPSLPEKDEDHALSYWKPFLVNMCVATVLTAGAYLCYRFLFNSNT
In words: Inhibition of human cloned PTP1B expressed in Escherichia coli TB1. The gist of the method: (§1)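 GST-fused human enzymes (LMW-PTP IF1 or IF2, or PTP-1B) expressed in E. coli TB1, affinity-purified, thrombin-cleaved (3 h, 37 °C) and gel-filtered. […] Reaction stopped with 1 M KOH; p-nitrophenol read at 400 nm. Initial rates in triplicate; IC50 fitted to Vi/V° = IC50/(IC50+[I]); single-concentration lines give % inhibition.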

In assay [2] the target is T2, Low molecular weight phosphotyrosine protein phosphatase (Homo sapiens, UniProt P24666).
T2 sequence (P24666 whole entry): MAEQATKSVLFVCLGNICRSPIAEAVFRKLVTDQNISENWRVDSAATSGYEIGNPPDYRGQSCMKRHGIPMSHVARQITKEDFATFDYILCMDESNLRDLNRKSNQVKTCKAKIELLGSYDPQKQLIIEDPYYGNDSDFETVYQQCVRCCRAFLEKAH
In words: Inhibition of human cloned LMW-PTP isoform 1 expressed in Escherichia coli TB1.

For assay [3], the target named is T3, Tyrosine-protein phosphatase non-receptor type 1 (Homo sapiens) (UniProt P18031).
T3 sequence (whole entry): T1 sequence (P18031 whole entry)
Nature of the assay: Inhibition of human cloned PTP1B expressed in Escherichia coli TB1 at 15 uM. The gist of the method: as §1

For assay [4], the target named is T2, Low molecular weight phosphotyrosine protein phosphatase. In words: Inhibition of human cloned LMW-PTP isoform 2 expressed in Escherichia coli TB1.
Assay [5] addresses T4, Low molecular weight phosphotyrosine protein phosphatase (Homo sapiens) (UniProt P24666).
T4 sequence (whole entry): T2 sequence (P24666 whole entry)
Nature of the assay: Inhibition of human cloned LMW-PTP isoform 2 expressed in Escherichia coli TB1 at 20 uM. An outline of the steps: as §1

Assay [6] addresses T4, Low molecular weight phosphotyrosine protein phosphatase (Homo sapiens). In words: Inhibition of human cloned LMW-PTP isoform 1 expressed in Escherichia coli TB1 at 20 uM. An outline of the steps:
as §1

Assay [7] has as its target T3, Tyrosine-protein phosphatase non-receptor type 1 (Homo sapiens). Nature of the assay: Inhibition of human cloned PTP1B expressed in Escherichia coli TB1 at 20 uM. An outline of the steps: as §1
Assay [8] has as its target Insulin receptor (Homo sapiens) (UniProt P06213). In words: Activation of human insulin receptor beta expressed in human HepG2 cells assessed as increase in tyrosine phosphorylation level at 10 uM after 90 mins by SDS-PAGE. The assay is classed as cell-based. The gist of the method:
(§2)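 HepG2 cells grown in DMEM with 10% bovine calf serum, 37 °C, 5% CO2; subconfluent cells serum-starved 20 h. Inhibitor added to medium at 10 µM final, 90 min, 37 °C; 10 nM insulin, 0.5% DMSO and 10 µM orthovanadate as references. Lysis in SDS Laemmli buffer, SDS-PAGE, Western blot for phospho-IRβ, then stripped and reprobed for phospho-Akt, phosphotyrosine and actin. At least three separate experiments.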

Assay [9] has as its target T2, Low molecular weight phosphotyrosine protein phosphatase. Nature of the assay: Inhibition of human cloned LMW-PTP isoform 2 expressed in Escherichia coli TB1 by competitive inhibition assay.
In assay [10] the target is Insulin receptor (Homo sapiens) (UniProt P06213). In words: Activation of human insulin receptor beta expressed in human HepG2 cells assessed as stimulation of receptor phosphorylation at 10 uM after 90 mins by SDS-PAGE. The assay is classed as cell-based. An outline of the steps:
as §2

In assay [11] the target is T2, Low molecular weight phosphotyrosine protein phosphatase. In words: Inhibition of human cloned LMW-PTP isoform 1 expressed in Escherichia coli TB1 by competitive inhibition assay.
Assay [12] has the same target. Nature of the assay: Inhibition of human cloned LMW-PTP isoform 2 expressed in Escherichia coli TB1 by mixed type inhibition assay.
The target is the same in assay [13]. In words: Inhibition of human cloned LMW-PTP isoform 1 expressed in Escherichia coli TB1 by mixed type inhibition assay.
In assay [14] the target is Insulin receptor (Homo sapiens) (UniProt P06213). In words: Activation of human insulin receptor beta expressed in human HepG2 cells assessed as increase in Akt phosphorylation level at 10 uM after 90 mins by SDS-PAGE. The assay is classed as cell-based. An outline of the steps: as §2
The target of assay [15] is T4, Low molecular weight phosphotyrosine protein phosphatase (Homo sapiens). Nature of the assay: Inhibition of human cloned LMW-PTP isoform 1 expressed in Escherichia coli TB1 at 15 uM. The gist of the method:
as §1

For assay [16] the target is unchanged. Nature of the assay: Inhibition of human cloned LMW-PTP isoform 2 expressed in Escherichia coli TB1 at 15 uM. An outline of the steps:
as §1

For assay [17], the target named is T1, Tyrosine-protein phosphatase non-receptor type 1. Nature of the assay: Inhibition of human cloned PTP1B expressed in Escherichia coli TB1 by mixed type inhibition assay.
The target is the same in assay [18]. In words: Inhibition of human recombinant PTP1B.

Sequence of Insulin receptor (Homo sapiens) (P06213 28-758 limits assumed): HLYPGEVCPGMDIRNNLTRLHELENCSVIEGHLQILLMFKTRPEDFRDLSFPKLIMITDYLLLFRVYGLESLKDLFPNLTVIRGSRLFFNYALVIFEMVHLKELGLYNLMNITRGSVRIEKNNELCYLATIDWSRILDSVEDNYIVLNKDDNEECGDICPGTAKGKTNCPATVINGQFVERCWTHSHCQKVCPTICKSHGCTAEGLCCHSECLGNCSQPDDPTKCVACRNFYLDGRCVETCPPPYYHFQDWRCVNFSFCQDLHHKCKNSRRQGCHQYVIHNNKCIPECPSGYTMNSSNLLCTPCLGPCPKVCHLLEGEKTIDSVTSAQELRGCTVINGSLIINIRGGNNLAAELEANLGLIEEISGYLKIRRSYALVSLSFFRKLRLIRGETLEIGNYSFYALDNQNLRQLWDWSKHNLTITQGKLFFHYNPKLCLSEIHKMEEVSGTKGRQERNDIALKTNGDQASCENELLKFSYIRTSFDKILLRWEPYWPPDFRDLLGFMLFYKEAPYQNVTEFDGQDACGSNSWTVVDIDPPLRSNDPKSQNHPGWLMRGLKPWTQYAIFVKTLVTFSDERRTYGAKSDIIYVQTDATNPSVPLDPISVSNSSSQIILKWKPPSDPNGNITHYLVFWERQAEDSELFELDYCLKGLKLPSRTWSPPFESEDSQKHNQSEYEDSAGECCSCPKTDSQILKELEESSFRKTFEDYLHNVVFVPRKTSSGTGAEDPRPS
Sequence of Insulin receptor (Homo sapiens) (P06213 763-1382 limits assumed): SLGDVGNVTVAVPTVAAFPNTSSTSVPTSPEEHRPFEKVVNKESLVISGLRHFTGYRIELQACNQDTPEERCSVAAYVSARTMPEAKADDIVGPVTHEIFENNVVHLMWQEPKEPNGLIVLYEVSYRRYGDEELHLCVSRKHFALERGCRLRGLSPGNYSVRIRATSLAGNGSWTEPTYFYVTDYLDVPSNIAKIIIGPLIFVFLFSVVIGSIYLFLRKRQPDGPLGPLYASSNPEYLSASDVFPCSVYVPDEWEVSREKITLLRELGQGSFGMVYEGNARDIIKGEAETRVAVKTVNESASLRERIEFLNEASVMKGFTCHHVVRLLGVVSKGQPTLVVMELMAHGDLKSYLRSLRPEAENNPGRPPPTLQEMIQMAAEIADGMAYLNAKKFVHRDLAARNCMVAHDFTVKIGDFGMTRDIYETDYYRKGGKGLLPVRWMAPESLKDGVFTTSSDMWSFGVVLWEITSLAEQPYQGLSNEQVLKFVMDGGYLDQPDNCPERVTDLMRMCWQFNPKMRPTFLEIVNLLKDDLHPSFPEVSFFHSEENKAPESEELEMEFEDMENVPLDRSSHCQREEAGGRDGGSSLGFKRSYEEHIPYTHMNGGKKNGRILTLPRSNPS

What is called pIC50 is the negative decadic logarithm of the IC50, by convention in mol/L. `O=c1c(Cc2ccc(-c3ccc(O)cc3)cc2)c(-c2ccc(O)cc2)oc2cc(O)ccc12` showed a pIC50 in assay [1] of 4.77.

The inhibition is the share of the control response that was lost under treatment. Regarding `O=c1c(Cc2ccc(-c3ccccc3)cc2)c(Cc2ccc(O)cc2)oc2cc(O)ccc12`, the pIC50 is 5.28 in assay [2] and 4.76 in assay [4]. The same molecule gave an inhibition in assay [3] of 10%.

On to `O=C(O)c1ccc(-c2cccc(Cc3c(-c4ccc(O)cc4)oc4cc(O)ccc4c3=O)c2)cc1O`, for which the inhibition in assay [5] amounted to 10%; in assay [6], 5%; in assay [7], 50%.

`O=C(O)c1ccc(-c2ccc(Cc3c(-c4ccc(O)cc4)oc4ccccc4c3=O)cc2)cc1O`: the pIC50 in assay [2] was 6.15; in assay [4], 5.24; in assay [1] it was 6.05.

What is called pKi is −log10 of the Ki, conventionally taken in molar units. The low end stands for a large Ki, the high end for a small Ki. Take `O=c1c(Cc2ccc(-c3ccccc3)cc2)c(-c2ccc(O)cc2)oc2cc(O)c(O)cc12`: the outcome in [8] and in assay [10] was Active. The pIC50 in [2] was 5.96; in assay [4] it was 5.52; in assay [1], 5.70. For the same molecule, the pKi in assay [9] is 6.47; in [11], 6.57.

Regarding `O=c1c(Cc2ccc(-c3ccc(O)c(O)c3)cc2)c(-c2ccc(O)cc2)oc2cc(O)ccc12`, the outcome in [8], in assay [14] and in [10] was Active. Also, the pIC50 in [2] was 5.13; in assay [4], 4.91; in [1], 5.11. In addition, the pKi in assay [12] is 5.57; in [13], 5.65.

Regarding `Oc1ccc(-c2ccccc2)cc1O`, the inhibition amounted to 0% in assay [5], 0% in assay [6] and 20% in assay [7].

`O=c1c(Cc2ccccc2)c(Cc2ccc(O)cc2)oc2cc(O)ccc12`: the figures for the inhibition in assay [3], in [15] and in assay [16] were 0%, 10% and 10%, respectively.

As for `O=c1c(Cc2ccc(-c3ccccc3)cc2)c(-c2ccc(O)cc2)oc2cc(O)ccc12`, the results for the pIC50 in assay [2] and in [4] were 5.24 and 4.86, respectively. The pKi is 5.11 in assay [12], 5.60 in assay [13] and 4.54 in assay [17]. Besides, the inhibition in assay [3] turned out to be 4%.

On to `O=c1cc(-c2ccc(O)cc2)oc2cc(O)c(O)cc12`, for which the inhibition in assay [5] stood at 10%; in assay [6], 25%; in [7] it was 10%.

As to `O=C(O)c1ccc(-c2ccc(Cc3c(-c4ccc(O)cc4)oc4cc(O)ccc4c3=O)cc2)cc1O`, the result in assay [8], in assay [14] and in assay [10] was Active. For the same molecule, the pIC50 in [2] was 5.89; in assay [4], 5.66; in [1] it was 6.00.

Consider `Oc1ccc(-c2ccccc2)c(O)c1`, for which the inhibition came to 0% in assay [5], 0% in assay [6] and 10% in assay [7].

Consider `O=c1cc(Cc2ccc(O)cc2)oc2cc(O)ccc12`, for which the results for the inhibition in [3], in assay [15] and in assay [16] were 0%, 10% and 10%, respectively.

With `O=C(O)c1cccc(-c2ccc(Cc3c(-c4ccc(O)cc4)oc4cc(O)ccc4c3=O)cc2)c1`, the negative logarithm of the IC50 (pIC50) was 4.94 in [2], 4.57 in [4] and 5.21 in assay [1].

Consider `O=C(O)c1ccc(-c2ccccc2)cc1O`, for which the inhibition in assay [5] was 0%; in assay [6] it was 0%; in assay [7], 5%.

As for `O=C(c1ccc(O)cc1)c1oc2ccccc2c1-c1ccc(-c2ccc(O)cc2)cc1`, the negative logarithm of the IC50 (pIC50) in assay [18] is 5.97.

`O=c1c(Cc2ccc(-c3ccccc3)cc2)c(Cc2ccc(O)cc2)oc2ccc(O)cc12`: the pIC50 in [2] is 5.07; in assay [4], 4.76. The inhibition in assay [3] was 20%.

As for `O=c1c(Cc2ccc(-c3ccc(O)c(O)c3)cc2)c(-c2ccc(O)cc2)oc2ccccc12`, the results for the pIC50 in [2], in assay [4] and in assay [1] were 4.84, 4.90 and 5.30, respectively.

In the case of `O=c1c(Cc2ccc(-c3ccccc3)cc2)c(CCc2ccc(O)cc2)oc2cc(O)ccc12`, the values for the pIC50 in assay [2] and in [4] were 5.19 and 4.76, respectively. Also, in assay [3], the inhibition stood at 20%.

On to `O=c1c(Cc2ccc(-c3ccccc3)cc2)c(CCCc2ccc(O)cc2)oc2cc(O)ccc12`, for which the inhibition in [3] stood at 0%; in [15], 10%; in assay [16] it was 10%.

Regarding `O=c1c(Cc2cccc(-c3ccc(O)c(O)c3)c2)c(-c2ccc(O)cc2)oc2cc(O)ccc12`, the inhibition in assay [5] was found to be 25%; in [6], 60%; in assay [7], 50%.
